Published values pooled from the literature.
Compare with care: the assays were run in different laboratories.
KIT L576P: Mast/stem cell growth factor receptor Kit (KIT, Homo sapiens, UniProt P10721, L576P)
KIT D816V: Mast/stem cell growth factor receptor Kit (KIT, Homo sapiens, UniProt P10721, D816V)
KIT A829P: Mast/stem cell growth factor receptor Kit (KIT, Homo sapiens, UniProt P10721, A829P)
KIT: Mast/stem cell growth factor receptor Kit (KIT, Homo sapiens, UniProt P10721)
KIT T670I/V559D: Mast/stem cell growth factor receptor Kit (KIT, Homo sapiens, UniProt P10721, T670I/V559D)
KIT V559D/V654A: Mast/stem cell growth factor receptor Kit (KIT, Homo sapiens, UniProt P10721, V559D/V654A)
KIT D816H: Mast/stem cell growth factor receptor Kit (KIT, Homo sapiens, UniProt P10721, D816H)
KIT autoinhibited: Mast/stem cell growth factor receptor Kit, autoinhibited (KIT, Homo sapiens, UniProt P10721)
KIT V559D: Mast/stem cell growth factor receptor Kit (KIT, Homo sapiens, UniProt P10721, V559D)

SMILES	target	read-out	technique	concentration	remaining binding [%]
Cc1cc(NC(=O)c2cccc(S(F)(F)(F)(F)F)c2)cc(-n2ccn3nc(-c4cccnc4)cc23)c1	KIT L576P	cell-free assay	competition with immobilised ligand	1 µM	100
O=C(NCC1CCOCC1)c1n[nH]cc1NC(=O)c1c(F)cccc1F	KIT D816V	binding	competition with immobilised ligand	1 µM	100
COc1ncc2cc3ccccc3nc2c1C#N	KIT A829P	cell-free assay	competition with immobilised ligand	5 µM	100
C=CC(=O)N1CCC(C(=O)NCC(=O)N2CCN(c3nc(-c4cnc(N)nc4C(F)F)nc(N4CCOCC4)n3)CC2)CC1	KIT	binding	competition with immobilised ligand	1 µM	93
COc1ccc2c(c1)O[C@@H](c1ccc(OC)c(OC)c1)C[C@H]2NC(=O)C1(c2ccc3c(c2)OC(F)(F)O3)CC1	KIT L576P	cell-free assay	competition with immobilised ligand	1 µM	92
O=C(Nc1c[nH]nc1C(=O)NC1CCNCC1)c1cc(F)cc(F)c1	KIT T670I/V559D	binding	competition with immobilised ligand	1 µM	100
CCCCN(CCCC)C(=O)CN1C[C@H](c2cc(OC)c3c(c2)OCO3)[C@@H](C(=O)O)[C@@H]1CC(C)(C)CCC	KIT D816V	cell-free assay	competition with immobilised ligand	1 µM	100
F[C@@H]1CCN(c2nccc(-c3cnn4ncccc34)n2)C1	KIT D816V	binding		1 µM	100
Nc1ncc2c(n1)-c1c([nH]c3ccc(C#CC4CC4)cc13)CCCC2	KIT V559D/V654A	binding	competition with immobilised ligand	1 µM	100
O=C(c1ccc(Nc2ncc(Cl)c(-c3cc4ccccc4s3)n2)cc1)N1CCC(N2CCCC2)CC1	KIT V559D/V654A	binding	competition with immobilised ligand	1 µM	50
CN(C)c1nccc(-c2cnc3ncccn23)n1	KIT	binding		1 µM	69
O=C(NCCCN1CCOCC1)c1ccc(Nc2nccc(-c3cc4ccccc4s3)n2)cc1	KIT V559D/V654A	binding	competition with immobilised ligand	1 µM	56
COc1cnc(Nc2cccc(S(N)(=O)=O)c2)nc1N1CCN(c2ccccc2)CC1	KIT A829P	binding	competition with immobilised ligand	1 µM	65
c1cnn2ncc(-c3ccnc(N4CCC45COC5)n3)c2c1	KIT A829P	binding		1 µM	61
CN1CCN(c2ccc(Nc3nccc(-c4ccccc4)n3)cc2C(F)(F)F)CC1	KIT D816V	binding		10 µM	6.8
c1cncc(-c2cccc(Nc3nccc(NC4CCCCC4)n3)c2)c1	KIT A829P	binding	competition with immobilised ligand	10 µM	27
Cc1cnc(Nc2ccc(C(=O)N3CCC(N4CCCC4)CC3)cc2)nc1-c1cc2ccccc2s1	KIT D816H	binding	competition with immobilised ligand	1 µM	7.8
CN(c1nccc(-c2cnn3ncccc23)n1)C1CC1	KIT autoinhibited	binding		1 µM	100

SMILES	target	read-out	technique	concentration	remaining binding [%]
C[C@@H](c1ccc(-n2cnc3c(N)ncnc32)cc1)N1CCc2nn(C)c(Cc3ccccc3)c2C1=O	KIT V559D/V654A	binding	competition with immobilised ligand	0.1 µM	78
N#Cc1ccccc1CSc1nnc2c(n1)[nH]c1ccccc12	KIT T670I/V559D	binding	competition with immobilised ligand	10 µM	100
CNC(=O)[C@@H]1CC[C@@H](n2c(-c3ccc4cnccc4c3)nc3ccc(C(=O)NCc4cccc(C(N)=O)c4)cc32)C1	KIT	binding	competition with immobilised ligand	1 µM	100
C[C@H](NC(=O)c1cnc2n1[C@](C)(Cc1ccc(C#N)cc1)C(=O)N2c1cc(Cl)c(F)c(Cl)c1)C(=O)NC1(c2ccccn2)CC1	KIT D816H	cell-free assay	competition with immobilised ligand	1 µM	100
COc1cnc(Nc2cccc(S(N)(=O)=O)c2)nc1N1CCN(c2ccccc2)C(=O)C1	KIT D816H	binding	competition with immobilised ligand	1 µM	55
COc1cc(-c2cn(C3CCc4ccccc4N(CC(F)(F)F)C3=O)nn2)ccc1-n1ccc(C)n1 (stereo not drawn)	KIT autoinhibited	cell-free assay	competition with immobilised ligand	1 µM	100
N[C@H]1CCN(c2nccc(-c3cnn4ncccc34)n2)C1	KIT V559D	binding		1 µM	87
C[C@@H]1CN(c2ccc3ncc(-c4ccc5[nH]nc(C6CC6)c5c4)n3n2)C[C@H](C)O1	KIT	binding	competition with immobilised ligand	50 nM	96
Cc1cnn2ncc(-c3ccnc(N(C)C)n3)c2c1	KIT T670I/V559D	binding		1 µM	100
CN1CCN(c2ccc(Nc3nccc(-c4cccc([N+](=O)[O-])c4)n3)cc2C(F)(F)F)CC1	KIT T670I/V559D	binding		10 µM	0.15
O=C(c1ccc(Nc2ncc(Cl)c(-c3ccc(Cl)s3)n2)cc1)N1CCC(N2CCCC2)CC1	KIT T670I/V559D	binding	competition with immobilised ligand	1 µM	0.75
CCN1CCN(Cc2ccc(C(=O)Nc3ccc(C)c(Oc4ccc5c(c4)CC(=O)N5)c3)cc2C(F)(F)F)CC1	KIT D816V	binding	competition with immobilised ligand	1 µM	81
CO[C@H]1CC[C@H](CNc2ccc(S(=O)(=O)NC(=O)c3ccc(N4CCN(CC5=C(c6ccc(Cl)cc6)CC(C)(C)CC5)CC4)cc3Oc3cnc4[nH]ccc4c3)cc2[N+](=O)[O-])CC1	KIT V559D	cell-free assay	competition with immobilised ligand	1 µM	99
CC1CCCN1c1nccc(-c2cnn3ncccc23)n1 (stereo not drawn)	KIT V559D/V654A	binding		1 µM	100
CN(C)C(=O)Cn1cc(-c2nc(C3(c4ccc(-c5cnc(N)nc5)cc4)CC3)no2)cn1	KIT	cell-free assay	competition with immobilised ligand	1 µM	93
O=C(NCCCN1CCOCC1)c1ccc(Nc2ncc(Cl)c(-c3ccc(Cl)s3)n2)cc1	KIT V559D/V654A	binding	competition with immobilised ligand	1 µM	9.9
Cc1nc(Cc2cccc(C(F)(F)F)c2)sc1-c1ccc(C(N)=O)nc1	KIT D816V	cell-free assay	competition with immobilised ligand	1 µM	81
C[C@@H]1CCN(c2nccc(-c3cnn4ncccc34)n2)C1	KIT D816H	binding		1 µM	79
